# Laboratory results as given in publication PMC8320079 (ACS Omega, 2021).
# Values joined by “and” are separate entries in the source; they are usually repeats but may differ in a detail not shown here. Identical values can stand only once.
# Experiments:
# [1] = system: peripheral blood mononuclear cells (PBMCs); assay: MTT-based cell viability assay, normal cells; conditions: for IC50: PBMCs (normal cells), 24 h, mean ± S.D.
# Procedure, shortened: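 Nontumorigenic PBMCs were exposed 24 h to test compound at 0 and 0.01–400 μM in PBS (pH 7.4), using the same culture and dosing conditions as the tumour lines. MTT formazan was read at 570 nm. Percent cytotoxicity was plotted against log concentration, and IC50 taken from a nonlinear fit (bottom and top asymptotes, centre, Hill slope). Cisplatin reference; mean ± S.D.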
# [2] = system: Dalton's lymphoma (DL) cells; assay: MTT-based cell viability assay, DL cells; conditions: for SI PBMC/DL: selectivity index IC50 (PBMC)/IC50 (DL); for IC50: DL cells, MTT, 24 h, mean ± S.D.
# Procedure, shortened: (§1)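 Test compound dilutions in PBS (pH 7.4), 0 and 0.01–100 μM, applied for 24 h. DL cells were grown in RPMI-1640 with 10% FBS and antibiotics at 37 °C, 5% CO2, and subcultured at 80% confluency. Formazan was read at 570 nm. IC50 came from a four-parameter nonlinear fit of % cytotoxicity versus log concentration. Cisplatin reference; mean ± S.D., n = 3. SI = IC50(PBMC)/IC50(DL or EAC); PBMCs were tested at 0.01–400 μM.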
# [3] = system: Ehrlich ascites carcinoma (EAC) cells; assay: MTT-based cell viability assay, EAC cells; conditions: for SI PBMC/EAC: selectivity index IC50 (PBMC)/IC50 (EAC); for IC50: EAC cells, MTT, 24 h, mean ± S.D.
# Procedure, shortened: as §1
# [4] = DMSO-d6 stability study by 31P{1H} and 1H NMR; format: physicochemical; conditions: for stability over time in DMSO-d6: 31P{1H} and 1H NMR at time intervals over 6 h
# [5] = system: EAC cell line; assay: Apoptosis, AO/EB dual staining, EAC cells; format: cell-based; conditions: 24 h
# Procedure, shortened: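 Cells (1 × 10^6) exposed 24 h to test compound at 0.01, 0.1, 0.5, 1, 5 and 10 μM; washed twice with PBS (pH 7.4); stained 5 min in a dark cold room with acridine orange and ethidium bromide, 100 μg/mL each in PBS. Fluorescence microscopy in three replicates, about 1000 cells counted per group; orange/red nuclei scored as apoptotic (%). Cisplatin reference; mean ± S.D., n = 3, one-way ANOVA.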
# [6] = Solubility noted as property of the isolated complex; format: physicochemical; conditions: qualitative
# [7] = system: DL cell line; assay: Apoptosis, AO/EB dual staining, DL cells; format: cell-based; conditions: 24 h
Compound,IC50 [1] [µM],SI PBMC/DL [2],SI PBMC/EAC [3],stability over time in DMSO-d6 [4],stability in DMSO (properties line of the synthesis) [4],"cytotoxicity in normal cells, in words ([1]; PBMCs)",IC50 [2] [µM],apoptosis-inducing ability [5],solubility in DMSO [6],apoptosis-inducing ability [7],IC50 [3] [µM]
"Cc1ccc(C(C)C)cc1.[Cl][Os-]([Cl])[P+](c1ccccc1)(c1ccccc1)c1ccccc1 [Compound 3, [OsCl2(η^6-p-cymene)(PPh3)]]",149.9 ± 1.2,1.33,1.22,,,,,,,,
"Cc1ccc(C(C)C)cc1.[Cl][Ge-]([Cl])[Cl].[Cl][Os-]1[P+](c2ccccc2)(c2ccccc2)C[P+]1(c1ccccc1)c1ccccc1 [Compound 8, [OsCl(η^6-p-cymene)(κ^2-dppm)]^+GeCl3^–]",161 ± 2.8,19.42,8.86,some decomposition of the complex occurs,somewhat stable in DMSO,negligible cytotoxicity,8.3 ± 0.05,inducing apoptotic cell death,sparingly soluble,stronger apoptosis-inducing ability than the rest of the tested compounds,18.2 ± 0.05
"Cc1ccc(C(C)C)cc1.[Cl][Os-]1[P+](c2ccccc2)(c2ccccc2)C[P+]1(c1ccccc1)c1ccccc1.[Cl][Sn-]([Cl])[Cl] [Compound 10, [OsCl(η^6-p-cymene)(κ^2-dppm)]^+SnCl3^–]",145 ± 1.8,9.18,6.78,stable in DMSO-d6 for as long as 6 h,stable in DMSO,,15.8 ± 0.05,,readily soluble,,21.4 ± 0.57
"N.N.[Cl][Pt][Cl] [cisplatin, reference compound]",15.04 ± 0.05,79.2 and 79.15,40.64,,,,0.19 ± 0.07,,,,0.37 ± 0.1
[OsCl(η^6-p-cymene)(PPh3)(GeCl3)] [Compound 7],397.6 ± 3.5,4.28,3.83,somewhat less stable in DMSO-d6,unstable in DMSO,,93 ± 2.8,,sparingly soluble,,
[OsCl(η^6-p-cymene)(PPh3)(SnCl3)] [Compound 11],,6.72,4.90,,,,63.7 ± 1.3,,soluble in DMSO,,87.3 ± 1.6
